Laboratory results from ChEMBL document CHEMBL1817640, “Synthesis, trypanocidal activity and molecular modeling studies of 2-alkylaminomethylquinoline derivatives” (Eur J Med Chem, 2011).
Activity calls are given as the source filed them. No cut-off for these calls is given here.

Legend:
Trypanosoma cruzi [1] = test: Trypanocidal activity against epimastigote form of Trypanosoma cruzi assessed as [3H]thymidine uptake after 72 hrs by liquid scintillation counter; format: functional, organism-based
Outline: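 RA-strain epimastigotes grown in biphasic medium at 26 °C, adjusted to 1.5 × 10⁶/mL. Cultured 72 h with compound at 100, 50, 10, 5, 1 and 0.5 (final). Benznidazole 5–20 as positive control. Growth measured by [³H]thymidine uptake. % inhibition = 100 − (cpm treated/cpm untreated × 100); IC50 estimated from this.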

Trypanosoma cruzi [2] = test: Trypanocidal activity against bloodstream trypomastigote form of Trypanosoma cruzi after 24 hrs; format: functional, organism-based
Outline: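 Trypomastigotes were taken by cardiac puncture from infected CF1 mice at peak parasitemia (day 15). Blood was diluted in complete RPMI to 1.5 × 10⁶ parasites/mL and seeded in duplicate with compound at 0.5–100 final concentration; benznidazole served as control drug. After 24 h incubation at 4 °C, surviving parasites were counted in a Neubauer chamber.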

Trypanosoma cruzi [3] = test: Trypanocidal activity against intracellular amastigotes form of Trypanosoma cruzi expressing beta-galactosidase infected in mouse J774 cells on day 7; format: functional, organism-based; details: J774, 168 h
Outline: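 Host cells infected with β-galactosidase-expressing trypomastigotes at a 10:1 parasite:cell ratio. After 24 h, washed twice with PBS, then compound added at 0.5–100 in phenol-red-free complete RPMI, duplicates. Uninfected and infected controls included. Developed with CPRG (100 final) plus 1% Nonidet P-40 for 4–6 h at 37 °C, read at A570. % inhibition relative to untreated infected cells; IC50 estimated.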

[4] = Cytotoxicity against african green monkey COS7 cells after 24 hrs by MTT assay; format: cell-based; details: chlorocebus aethiops, COS-7 cells
[5] = Selectivity index, ratio of CC50 for african green monkey COS7 cells to IC50 for bloodstream trypomastigote form of Trypanosoma cruzi; format: functional, COS-7
Outline: (§1)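 SI = CC50 divided by the IC50 against trypomastigotes or amastigotes, respectively.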

[6] = Selectivity index, ratio of CC50 for african green monkey COS7 cells to IC50 for intracellular amastigotes form of Trypanosoma cruzi; format: functional, COS-7; outline: as §1
Trypanosoma cruzi [7] = test: Antitrypanosomal activity against bloodstream trypomastigote form of Trypanosoma cruzi RA infected in C3H/HeN mouse assessed as reduction in parasites at 1 mg/kg administered 5 days after infection for 10 consecutive days relative to untreated control; format: functional
Trypanosoma cruzi [8] = test: Antitrypanosomal activity against bloodstream trypomastigote form of Trypanosoma cruzi RA infected in C3H/HeN mouse assessed as decrease in parasitemia at 1 mg/kg administered 5 days after infection for 10 consecutive days measured on day 14 relative to untreated control; format: functional, organism-based; set-up: dose 1 mg/kg

SMILES | IC50 (Trypanosoma cruzi [1]) | IC50 (Trypanosoma cruzi [2]) | IC50 (Trypanosoma cruzi [3]) | CC50 at 24 h [4] | Ratio CC50/IC50 [5] | Ratio CC50/IC50 [6] | fold change (FC) (Trypanosoma cruzi [7]) | Activity (Trypanosoma cruzi [8])
CCOC(=O)c1c(CN(CC)CC)nc2ccc(Cl)cc2c1-c1ccccc1 | 11.6 µM | 42.6 µM | 33 µM | 480 µM | 11.3 | 14.5 |  | 
CCOC(=O)c1c(CN2CCOCC2)nc2ccc(Cl)cc2c1-c1ccccc1 | 85.3 µM |  |  |  |  |  |  | 
O=C(Cn1ccnc1[N+](=O)[O-])NCc1ccccc1 [BENZNIDAZOLE] | 5.8 µM | 34.1 µM | 3.6 µM | 706 µM | 20.7 | 196.1 |  | 
CC(O)CNCc1nc2ccc(Cl)cc2c(-c2ccccc2)c1C(=O)O (stereo not drawn) | 50.4 µM |  |  |  |  |  |  | 
CC(=O)NCCCCCCNCc1nc2ccc(Cl)cc2c(-c2ccccc2)c1C(=O)O | 3.4 µM | 3.1 µM | 12.8 µM | 771 µM | 248.7 | 60.2 | 3 | Active
CCOC(=O)c1c(CN2CCN(C)CC2)nc2ccc(Cl)cc2c1-c1ccccc1 | 11.8 µM | 6.4 µM | 10.4 µM | 35.9 µM | 5.6 | 3.5 |  | 
CCOC(=O)c1c(CN(C)Cc2ccccc2)nc2ccc(Cl)cc2c1-c1ccccc1 | 9.7 µM | 128 µM | 61 µM | 315 µM | 2.5 | 5.2 |  | 
CCOC(=O)c1c(CN2CCCC2)nc2ccc(Cl)cc2c1-c1ccccc1 | 10 µM | 62.4 µM | 40.3 µM | 490 µM | 7.8 | 12.1 |  | 
CCOC(=O)c1c(CCl)nc2ccc(Cl)cc2c1-c1ccccc1 | 31.4 µM |  |  |  |  |  |  | 
CC(C)NCc1nc2ccc(Cl)cc2c(-c2ccccc2)c1C(=O)O | 89.6 µM |  |  |  |  |  |  | 
CCOC(=O)c1c(CN2CCCCC2)nc2ccc(Cl)cc2c1-c1ccccc1 | 8.2 µM | 51.3 µM | 37.9 µM | 311 µM | 6.05 | 8.2 |  | 
